Assay results taken from ChEMBL document CHEMBL3352189 (J Med Chem, 2014).
≈ marks a conversion by molar mass, not a printed value. Calls of active or inactive are those of the source. The rule behind the calls is not given here.

Experiments:
Cytochrome P450 2C19 = Cytochrome P450 2C19 (Homo sapiens, UniProt P33261); test: Inhibition of human CYP2C19 at 10 uM; assay type: ADME; settings: 10 µM
CYP2D6 = CYP2D6 (Homo sapiens, UniProt P10635); test: Inhibition of human CYP2D6 at 10 uM; assay type: ADME
Chain of CYP2D6 (P10635 whole entry): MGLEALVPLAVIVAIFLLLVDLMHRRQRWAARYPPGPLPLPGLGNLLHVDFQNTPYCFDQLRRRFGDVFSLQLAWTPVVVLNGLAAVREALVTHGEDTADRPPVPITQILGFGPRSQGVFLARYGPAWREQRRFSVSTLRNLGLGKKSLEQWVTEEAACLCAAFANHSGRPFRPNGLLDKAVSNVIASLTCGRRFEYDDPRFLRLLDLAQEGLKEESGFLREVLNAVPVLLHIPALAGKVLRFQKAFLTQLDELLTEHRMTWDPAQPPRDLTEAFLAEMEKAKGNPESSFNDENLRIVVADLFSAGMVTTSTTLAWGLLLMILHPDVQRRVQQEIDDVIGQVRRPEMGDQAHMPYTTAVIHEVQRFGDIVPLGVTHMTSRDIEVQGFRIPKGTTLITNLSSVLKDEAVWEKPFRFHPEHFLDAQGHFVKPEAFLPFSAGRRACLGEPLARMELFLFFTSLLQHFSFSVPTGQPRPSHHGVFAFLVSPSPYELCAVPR

[1] = tested on: Venezuelan equine encephalitis virus; test: Antiviral activity against Venezuelan equine encephalitis virus TC83 infected in Vero 76 cells assessed as reduction in viral titer by crystal violet staining based microplaque assay relative to untreated control; assay type: functional, organism-based; settings: TC83, Vero 76
[2] = tested on: Venezuelan equine encephalitis virus; test: Antiviral activity against Venezuelan equine encephalitis virus TrD infected in Vero 76 cells assessed as reduction in virus-induced cytopathic effect after 2 days by Celltiter-Glo reagent based assay; assay type: functional, organism-based; settings: Vero 76, 48 h
[3] = Selectivity index, ratio of CC50 for african green monkey Vero 76 cells to EC50 for Venezuelan equine encephalitis virus TC83; assay type: toxicity, cell-based; settings: read-out: Ratio CC50/EC50
[4] = tested on: Venezuelan equine encephalitis virus; test: Antiviral activity against Venezuelan equine encephalitis virus TC83 infected in Vero 76 cells assessed as reduction in viral titer at 1 uM by crystal violet staining based microplaque assay relative to untreated control; assay type: functional
[5] = Aqueous solubility in PBS buffer; assay type: physicochemical
Procedure, shortened: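 Solubility measured in 1× PBS at pH 7.4.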

[6] = tested on: Venezuelan equine encephalitis virus; test: Antiviral activity against Venezuelan equine encephalitis virus TC83 infected in Vero 76 cells assessed as reduction in virus-induced cytopathic effect after 2 days by Celltiter-Glo reagent based assay; assay type: functional, organism-based; settings: TC83, Vero 76, 48 h
[7] = Cytotoxicity against african green monkey Vero 76 cells after 3 days by Celltiter-Glo reagent based assay; assay type: cell-based; settings: chlorocebus sabaeus, vero 76, 72 h
Procedure, shortened: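 Vero 76 cells were seeded overnight at 12 000/well and given an 8-point 2-fold compound series (20 mM DMSO stock) in EMEM/10% FBS with no virus. Viability was read by CellTiter-Glo after 3 days relative to untreated cells. Run in duplicate; CC50 from a four-parameter logistic or sigmoidal fit.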

[8] = tested on: Venezuelan equine encephalitis virus; test: Antiviral activity against Venezuelan equine encephalitis virus TrD infected in Vero 76 cells assessed as reduction in viral titer at 1 uM by crystal violet staining based microplaque assay relative to untreated control; assay type: functional
[9] = tested on: Venezuelan equine encephalitis virus; test: Antiviral activity against Venezuelan equine encephalitis virus TrD infected in Vero 76 cells assessed as reduction in viral titer at 0.5 uM by crystal violet staining based microplaque assay relative to untreated control; assay type: functional, organism-based
[10] = tested on: Venezuelan equine encephalitis virus; test: Antiviral activity against Venezuelan equine encephalitis virus TrD infected in Vero 76 cells assessed as reduction in viral titer at 5 uM by crystal violet staining based microplaque assay relative to untreated control; assay type: functional, organism-based
[11] = tested on: Venezuelan equine encephalitis virus; test: Antiviral activity against Venezuelan equine encephalitis virus V3526 infected in Vero 76 cells assessed as reduction in virus-induced cytopathic effect after 2 days by Celltiter-Glo reagent based assay; assay type: functional, organism-based; settings: V3526, Vero 76, 48 h
[12] = Permeability at pH 7.4 by PAMPA assay; assay type: ADME

Chain of Cytochrome P450 2C19 (P33261 whole entry): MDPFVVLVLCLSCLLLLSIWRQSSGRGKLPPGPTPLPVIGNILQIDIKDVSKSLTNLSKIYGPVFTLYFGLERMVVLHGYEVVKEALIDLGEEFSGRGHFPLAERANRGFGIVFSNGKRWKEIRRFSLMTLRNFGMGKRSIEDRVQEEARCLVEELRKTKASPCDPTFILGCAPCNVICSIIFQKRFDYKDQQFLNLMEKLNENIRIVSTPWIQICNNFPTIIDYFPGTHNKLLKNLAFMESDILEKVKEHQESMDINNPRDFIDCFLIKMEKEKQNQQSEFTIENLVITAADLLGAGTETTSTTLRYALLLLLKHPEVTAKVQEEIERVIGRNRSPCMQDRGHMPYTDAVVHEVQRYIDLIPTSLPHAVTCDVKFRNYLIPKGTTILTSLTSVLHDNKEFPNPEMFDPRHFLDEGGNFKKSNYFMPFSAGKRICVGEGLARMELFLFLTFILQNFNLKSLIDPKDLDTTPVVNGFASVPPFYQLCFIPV

Cc1c(OCC(F)(F)F)ccnc1C[S+]([O-])c1nc2ccccc2[nH]1 (centres undefined) [LANSOPRAZOLE]
inhibition (INH) (Cytochrome P450 2C19): 86%

C=C[C@H]1C[N@@]2CC[C@H]1C[C@@H]2[C@@H](O)c1ccnc2ccc(OC)cc12 [QUINIDINE]
inhibition at 10 µM (CYP2D6): 88%

COc1ccc(NC(=O)c2cc([N+](=O)[O-])ccc2/N=C2\CN(C)CCN2C)cc1
EC50 [1]: 170 nM
EC50 [2]: 50 nM
selectivity ratio [3]: > 1250
fold change (FC) [4]: 16000000
solubility [5]: 105.6 µg/mL (≈ 266 µM)
EC50 [6]: 40 nM
CC50 [7]: > 50000 nM
inhibition [8]: Active
inhibition [9]: Active
inhibition [10]: Active
EC50 [11]: 20 nM

Cn1c(=O)c2[nH]cnc2n(C)c1=O.O [THEOPHYLLINE]
permeability [12]: 0.32 ×10⁻⁶ cm/s
